These results are taken from PubChem BioAssay AID624466 (The Scripps Research Institute Molecular Screening Center, 2012).

What is called inhibition is the change of the read-out against control, counted positive when it falls.

The structures appear in SMILES notation. Screen size: about 360,000 compounds; about 5,400 (1.5%) were called active. The full list was thinned out, with actives kept by preference. Unmarked numbers belong to inactive results.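 The calls were made as follows: active = inhibition above a per-plate cutoff, the mean inhibition of test compounds on that plate plus 3 SD (cut at about 49% in these data); inactive = the rest.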 Where a SMILES comes first, the peptide text is derived from it. The star is where a group is joined. Bz = O=C(c1ccccc1)*

Trace amine-associated receptor 1 (Homo sapiens), sequence (Q96RJ0 whole entry, looked up): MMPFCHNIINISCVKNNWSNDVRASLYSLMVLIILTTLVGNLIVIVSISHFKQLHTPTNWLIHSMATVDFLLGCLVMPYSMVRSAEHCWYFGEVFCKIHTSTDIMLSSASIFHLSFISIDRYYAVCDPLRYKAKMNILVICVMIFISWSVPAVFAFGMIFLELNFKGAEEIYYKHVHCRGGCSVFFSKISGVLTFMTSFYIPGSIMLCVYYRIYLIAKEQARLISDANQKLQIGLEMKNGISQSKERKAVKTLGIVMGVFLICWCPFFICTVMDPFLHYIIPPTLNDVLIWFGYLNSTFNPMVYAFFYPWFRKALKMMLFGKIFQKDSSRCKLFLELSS

The target of this assay is Trace amine-associated receptor 1 (Homo sapiens) (UniProt Q96RJ0). The assay is described as follows: human TAAR1 antagonists, primary screen, Fluo-8 calcium fluorescence, CHO RD-HGA16 cells (AID 624466).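 Also: 0% = DMSO plus EC80 beta-PEA response and 100% = DMSO alone without agonist.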 To be noted: CHO RD-HGA16 TAAR1, Fluo-8 calcium fluorescence, antagonist; at 3 µM; hits give high values. Summed up: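 test system = CHO RD-HGA16 cells bearing hTAAR1 | replication = singlicate | controls = DMSO-only wells and EC80 β-PEA-stimulated wells | reagent = EC80 β-phenethylamine stimulus | read-out basis = percent inhibition of PEA-evoked calcium signal, max/basal emission ratio | schedule = seeding 17-24 h prior, 75-min 37 °C, 30-min RT dye loading | signal = kinetic Fluo-8 calcium fluorescence measurement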
As for `Cc1cc(Cl)c(S(=O)(=O)NCc2cccnc2)cc1OCC(N)=O`, the inhibition was -0.54%. Under `CCOCCn1c(-c2ccccc2)nc2ccccc21` stands -32.8%; under `Cc1cc2c(cc1S(=O)(=O)CCC(=O)NCc1ccccc1)OCC(=O)N2`, 8.55%; under `COc1ccc(C2CC(=O)Oc3ccc(C(C)(C)C)cc32)cc1` (stereo not given), 52.5% (active).

For `CC(=O)C1=C(C)N(Cc2ccccc2)C(=S)NC1c1cccc(Br)c1` (stereo not given), the inhibition was 25.4%. For `Cc1nc2ccccc2n1C(=O)N1CCOCC1`, the inhibition is 12.8%. Turning to `CC(C)C[C@H]1CNC(=O)C(=O)N1C[C@H]1CCCN1C[C@H](Cc1ccc(O)cc1)N1C[C@H](CC(C)C)N(CC2CCCCCC2)C(=O)C1=O`, the inhibition is 6.77%. As to `Cc1cc(C)c2cc(C#N)c(N3CCNCC3)nc2c1`, the inhibition is 76.6% (active). Turning to `CCCCC[C@H](C)N1C[C@@H](COCc2ccccc2)Oc2cc(N3CC[C@@H](N(C)C)C3)ccc2S1(=O)=O`, the inhibition was -6.02%. Under `CCOc1ccc(S(=O)(=O)NCCC(=O)NNC(=O)c2ccc(F)cc2)cc1` stands -12%; under `O=C(NCCN1CCOCC1)[C@H](Cc1ccccc1)N1C(=O)c2ccccc2C1=O`, -8.4%. Under `Cc1ccc(C)c(N2CCN(C(=O)CCCCCn3c(=S)[nH]c4ccc(N5CCOCC5)cc4c3=O)CC2)c1` stands 75% (active); under `COC(=O)[C@@]1(Cc2ccc(F)cc2)[C@H]2c3cc(C(=O)N4CCCC4)n(Cc4ccc(OC(F)(F)F)cc4)c3C[C@H]2CN1C(=O)c1ccccc1`, -23%; under `Cc1ccc(Cn2c(C)c(C(=O)NCc3ccccc3C(F)(F)F)sc2=O)cc1`, 24%.

Take `Cc1ccc(C2=CSC3=NS(=O)(=O)CCN23)cc1C`: the inhibition was 10.5%. With `COc1ccc(CCn2c(NN=C3CCCC3)nc3c2c(=O)[nH]c(=O)n3C)cc1`, the inhibition is -23.8%. In the case of `COC(=O)COc1ccc(S(=O)(=O)N2CCOCC2)cc1`, the inhibition was -11.5%.

Consider `Cc1cccc(N(C(=O)c2csnn2)C(C(=O)NCc2ccccc2)c2ccncc2)c1` (stereo not given), for which the inhibition was -12.4%. For `COc1ccc(CNC(=O)CN2C(=O)c3ccccc3S2(=O)=O)cc1` the value was 17.9%; for `CC[C@@H]1CC2=C(C(=O)OC(C)(C)O2)[C@@H](CC)O1`, 7.78%.

Turning to `CN(CC(=O)O)S(=O)(=O)c1ccc2oc3ccccc3c2c1`, the inhibition is -5.94%. For `COC(=O)[C@H]1Cc2cnoc2C[C@]1(C)C(=O)O` the value was -4.37%. Under `CCC(C(=O)OCC(=O)Nc1c(Cl)cc(Cl)cc1Cl)c1ccccc1` (stereo not given) stands 15.1%; under `Cc1ccn2c(=O)c(C(=O)NCCC3=CCCCC3)c(O)nc2c1`, 64.5% (active).

On to `COc1cc(C(C(=O)NC2CCCC2)N(Cc2ccccc2)C(=O)c2snc(C(N)=O)c2N)ccc1O` (stereo not given), for which the inhibition was 23.1%. As to `Cc1ccc(C)c(CN2CCC(CNC(=O)C3CCCN(c4ncnc5c4nc4n5CCCCC4)C3)CC2)c1` (stereo not given), the inhibition was -10.2%.

For `CC(C)C[C@H](NC(=O)CC1CCCC1)C(=O)N1CCC[C@H]1C(=O)NCc1ccccc1`, the inhibition is -24.5%.

In the case of `C=CCn1c(SCc2c(C(=O)OC)sc(N)c2C(=O)OC)nnc1-c1ccc(Cl)cc1`, the inhibition is 34.7%. For `CCn1c(/C=C/Nc2ccccc2)[n+](CC)c2ccc(C(=O)OCC(F)(F)F)cc21` the value was -27.5%; for `S=C(NCCc1ccccc1)N1CCn2cccc2C1c1ccncc1` (stereo not given), 76.5% (active). `Cc1ccc(C(=O)N/C(=C\c2cn(S(=O)(=O)N(C)C)c3ccccc23)C(=O)N2CCCC2)cc1`: the inhibition is 39.7%. As for `CC(C)(C)n1nc(C2CC2)c(Br)c1NC(=O)c1ccccc1F`, the inhibition was -16.1%.

For the compound `FC(F)(F)c1cccc(-c2nc3ccccc3n2C(c2ccccc2)c2nc3ccccc3[nH]2)c1` (stereo not given), the inhibition is 18.4%.

As for `COc1ccc(CN(CC(=O)NC2CCCC2)C(=O)CCC(=O)Nc2cc(C)on2)cc1`, the inhibition was -2.7%. Under `CC(C)(C)OC(=O)CNC(=O)c1[nH]cnc1C(=O)N[C@@H](Cc1ccccc1)C(=O)OCc1ccccc1` stands 51.3% (active). For `COc1ccccc1CNC(=O)c1ccc(CS(=O)(=O)c2ccccc2)o1` the value was 26.5%.

In the case of `CSCCC(NC(=O)COc1ccccc1)C(=O)Nc1ccc(C)cc1` (stereo not given), the inhibition is -10.3%. For `CN(C(=O)CN1C(=O)NC(C)(CCc2ccccc2)C1=O)c1ccccc1` (stereo not given) the value was 9.09%; for `COc1ccc(Cl)cc1NC(=O)CN(C)C(=O)c1cn(-c2ccccc2)nc1-c1cccs1`, 12.7%; for `CCN1CCc2c(C#N)c(NCc3ccccc3)nc(NCCO)c2C1`, 106% (active).

Regarding `Cn1c(=O)c2ccccc2n(CC(=O)Nc2ccc3c(c2)OCCO3)c1=O`, the inhibition is -4.86%. Take `COc1cccc(N2CCN(CC(=O)Nc3ccnn3C3CCCC3)CC2)c1`: the inhibition is 10.4%. For `CCOc1ccc(N(C)S(=O)(=O)c2cnc[nH]2)cc1` the value was -13.2%; for `O=C(NC(Cc1ccccc1)C(=O)N1CCCC1C(=O)O)c1ccccc1` (stereo not drawn) (Bz-Phe-Pro-OH; configuration not given here), -24.6%; for `C=C1C(=O)OC2C1CCC(C)=CCCC1(C)OC21` (stereo not given), -17.7%.

As for `CC(=O)Nc1ccc(NC(=O)C2CCCN(S(=O)(=O)c3ccc(Cl)cc3)C2)cc1` (stereo not given), the inhibition was 9.58%. Under `C[C@H](NC(=O)c1nc[nH]c1C(=O)NCC(=O)OC(C)(C)C)c1ccccc1` stands -2.15%; under `Cc1ccnc(NC(=O)C2CCN(S(=O)(=O)c3c(C)c(C)cc(C)c3C)CC2)c1`, 50% (active).

In the case of `CC(C)OCCCNc1ncnc2c1[nH]c1ccc(F)cc12`, the inhibition is 51.5% (active). Take `O=C(N[C@@H](Cc1ccccc1)C(=O)OCc1ccccc1)c1nc[nH]c1C(=O)N[C@@H](Cc1ccccc1)C(=O)OCc1ccccc1`: the inhibition is 15.8%.

Turning to `CC(C)[C@H]1COCCS(=O)(=O)N1Cc1ccccc1-c1cccc2c1sc1ccccc12`, the inhibition is -54.8%. Under `CN(CCO)C(=O)c1nc[nH]c1C(=O)N(C)Cc1ccccc1` stands -10.4%; under `Cc1c(C(=O)NCc2ccc(C#N)cc2)sc(=O)n1Cc1ccc(C(=O)N(C)C)cc1`, 0.09%; under `Cc1cccc(S(=O)(=O)CC(=O)Nc2nc(-c3ccccc3)cs2)c1`, 53.8% (active).

Take `CCC1CCCCN1CCNS(=O)(=O)c1ccc2c(c1)CCN2C(C)=O` (stereo not given): the inhibition was -5.09%.

Consider `O=C(c1ccco1)N1CCN(C(=O)C2CCCN(S(=O)(=O)c3cccc4nsnc34)C2)CC1` (stereo not given), for which the inhibition was 8.68%.

As to `Cc1cc(OCCCCOc2ccc(C#N)cc2)ccc1[N+](=O)[O-]`, the inhibition is 51.1% (active). As to `O=C(Cc1c[nH]c2ccccc12)N/N=C/c1cccc(F)c1`, the inhibition was 15.8%. In the case of `CC(=O)C1=C(C)N(Cc2ccc(Cl)cc2)C(=S)NC1c1ccc(F)cc1` (stereo not given), the inhibition was 28.2%. Under `COc1ccc(S(=O)(=O)N(CC(=O)NCc2ccco2)c2ccc(F)cc2)cc1` stands 57.5% (active); under `CCOC(=O)c1c(NC(=O)C2(C)Cc3ccccc3C(=O)O2)sc2c1CCCC2` (stereo not given), -23.7%. Under `Cc1cccc(-c2nc3ccc(C(=O)NCCN4CCN(C)CC4)cc3nc2-c2cccc(C)c2)c1` stands -13.7%; under `COc1ccc(CCNc2ncnc3nc[nH]c23)cc1OC`, 42.1%.

Consider `Cc1nc(NC(=O)C(C)(C)C)sc1[N+](=O)[O-]`, for which the inhibition is -6.34%. Under `O=C(COC(=O)Cc1ccccc1F)NCCc1ccccc1` stands 72.9% (active); under `CC(C)(C)C(=O)Nc1ccc(C(=O)N/N=C/c2ccccc2OC(=O)c2ccc(Cl)cc2Cl)cc1`, 26.4%. Take `Cc1ccccc1S(=O)(=O)N1[C@@H](c2cccc(Cl)c2)C(C(=O)O)=CC[C@H]1c1ccc(Cl)cc1`: the inhibition is 50.1% (active).

As for `S=C(Nc1cccc(Br)c1)N1CCn2cccc2C1c1cccnc1` (stereo not given), the inhibition is -5.72%. For `OC(c1ccccc1)(c1ccccc1)C1CCN(CCCOc2ccccc2)CC1` the value was 19.2%; for `O=C(N/N=C/c1ccc(Cl)c(Cl)c1)c1ccc2nc[nH]c2c1`, 63.3% (active); for `Cc1c(C(=O)NCc2ccccc2)cnn1-c1ccccc1`, -4.01%. Under `COc1ccccc1Cc1c(-c2ccc(F)cc2)nc2ccc(C)cn12` stands -18.1%; under `C#CCOc1ccc(/C=C2/C(=O)ON=C2C)cc1OCC`, 12.6%.

Take `CC(C)(C)NC(=O)C(CCc1ccccc1)n1c(=O)c(-c2ccccc2)nc2ccccc21` (stereo not given): the inhibition is -53.9%. For `Cc1ccc(CNC(=O)c2ccccc2CCc2ccccc2)cc1` the value was 49.7% (active). For `O=C(NC1CC1)C1=C[C@H](c2c[nH]c3ccccc23)C[C@H](OCc2ccc(CO)cc2)O1` the value was -9.17%; for `CCCCCn1nnnc1C1c2ccccc2C(=O)N1Cc1ccco1` (stereo not given), -12.2%. For `Cc1ccc(-c2nn(-c3ccccc3)cc2C(=O)Nc2cccc(S(=O)(=O)N3CCOCC3)c2)cc1` the value was 11%.

On to `O=C(COC(=O)Cc1c[nH]c2ccccc12)NCCc1ccccc1`, for which the inhibition is -12.2%. On to `COCOCCn1cc(CN2CCS(=O)(=O)N(Cc3ccc(-c4ccccc4)cc3)C(CC(C)C)C2=O)nn1` (stereo not given), for which the inhibition was 54.1% (active).

Take `CSCc1ccc(C(=O)Nc2cc(C)cc(C)c2)cc1`: the inhibition was 16.7%. Under `Cc1ccc(C2NC(C(=O)O)CS2)cc1` (stereo not given) stands -13.1%; under `CN(C)c1ccc(/C=C2\NC(=S)N(Cc3ccccc3)C2=O)cc1`, 74.3% (active); under `NC(=O)c1ccsc1NC(=O)COC(=O)COc1ccc(C=O)cc1`, 24.6%. For the compound `O=C(COC(=O)c1c2c(nc3ccccc13)CCCC2)c1ccc(Br)s1`, the inhibition was 49% (active).
